Experimental data as given in ChEMBL document CHEMBL1667822, “Selective antagonists of mouse trace amine-associated receptor 1 (mTAAR1): discovery of EPPTB (RO5212773)” (Bioorg Med Chem Lett, 2011).

What was measured:
[1] = biological target: Mu-type opioid receptor (Homo sapiens) (UniProt P35372); experiment: Displacement of [3H]DAMGO from human recombinant mu opioid receptor expressed in HEK293 cells; assay type: cell-based; details: concentration not given here
[2] = Intrinsic clearance in mouse liver microsomes measured per mg of protein; assay type: ADME, Microsome
Procedure, shortened: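 Intrinsic clearance from in vitro incubation of compound with mouse liver microsomes, expressed per mg microsomal protein.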

[3] = biological target: Adrenergic receptor alpha-1 (Rattus norvegicus) (UniProt P15823+P23944+P43140); experiment: Displacement of [3H]prazosine from alpha1 receptor in rat cerebral cortex; assay type: tissue-based; details: concentration not given here
[4] = biological target: 5-hydroxytryptamine receptor 1B (Rattus norvegicus) (UniProt P28564); experiment: Displacement of [125I]CYP from 5HT1B receptor expressed in rat cerebral cortex; assay type: tissue-based; details: concentration not given here
Chain of 5-hydroxytryptamine receptor 1B (Rattus norvegicus) (P28564 whole entry): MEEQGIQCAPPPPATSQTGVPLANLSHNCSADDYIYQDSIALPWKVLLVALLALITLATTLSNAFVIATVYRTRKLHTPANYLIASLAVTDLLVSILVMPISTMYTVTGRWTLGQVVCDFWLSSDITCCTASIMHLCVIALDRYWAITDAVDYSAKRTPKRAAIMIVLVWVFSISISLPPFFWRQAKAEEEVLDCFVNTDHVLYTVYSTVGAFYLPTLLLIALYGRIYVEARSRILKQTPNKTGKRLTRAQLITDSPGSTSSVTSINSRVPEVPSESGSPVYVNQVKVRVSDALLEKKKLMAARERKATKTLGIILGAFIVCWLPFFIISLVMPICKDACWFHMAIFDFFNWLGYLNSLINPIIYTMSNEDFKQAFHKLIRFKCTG

[5] = biological target: Adenosine receptor A3 (Homo sapiens) (UniProt P0DMS8); experiment: Displacement of [3H]AB-MECA from human recombinant A3 receptor expressed in HEK293 cells; assay type: cell-based; details: concentration not given here
Chain of Adenosine receptor A3 (Homo sapiens) (P0DMS8 whole entry): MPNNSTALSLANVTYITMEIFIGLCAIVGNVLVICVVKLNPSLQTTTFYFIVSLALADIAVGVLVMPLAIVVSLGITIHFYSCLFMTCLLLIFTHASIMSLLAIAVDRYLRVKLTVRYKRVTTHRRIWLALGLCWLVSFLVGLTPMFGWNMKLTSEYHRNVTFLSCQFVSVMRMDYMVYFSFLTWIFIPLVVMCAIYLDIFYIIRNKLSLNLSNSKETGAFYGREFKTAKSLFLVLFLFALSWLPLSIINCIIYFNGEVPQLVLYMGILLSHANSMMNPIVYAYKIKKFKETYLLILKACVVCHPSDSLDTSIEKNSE

[6] = biological target: Beta-1 adrenergic receptor (Homo sapiens) (UniProt P08588); experiment: Displacement of [3H](-)CGP 12177 from human recombinant beta1 receptor expressed in HEK293 cells; assay type: cell-based; details: concentration not given here
Rattus norvegicus [7] = species on record: Rattus norvegicus; experiment: Displacement of [125I]a-dendrotoxin from K+V channel in rat cerebral cortex; assay type: tissue-based; details: concentration not given here
[8] = biological target: 5-hydroxytryptamine receptor 7 (Homo sapiens) (UniProt P34969); experiment: Displacement of [3H]LSD from human recombinant 5HT7 receptor expressed in CHO cells; assay type: cell-based; details: concentration not given here
Rattus norvegicus [9] = species on record: Rattus norvegicus; experiment: Inhibition of rat ca2+ channel verapamil site at 10 uM
[10] = biological target: T1, Trace amine-associated receptor 1 (Homo sapiens, UniProt Q96RJ0); experiment: Antagonist activity at human TAAR1 assessed as reversal of endogenous beta-PEA effect; assay type: functional
T1 sequence (Q96RJ0 whole entry): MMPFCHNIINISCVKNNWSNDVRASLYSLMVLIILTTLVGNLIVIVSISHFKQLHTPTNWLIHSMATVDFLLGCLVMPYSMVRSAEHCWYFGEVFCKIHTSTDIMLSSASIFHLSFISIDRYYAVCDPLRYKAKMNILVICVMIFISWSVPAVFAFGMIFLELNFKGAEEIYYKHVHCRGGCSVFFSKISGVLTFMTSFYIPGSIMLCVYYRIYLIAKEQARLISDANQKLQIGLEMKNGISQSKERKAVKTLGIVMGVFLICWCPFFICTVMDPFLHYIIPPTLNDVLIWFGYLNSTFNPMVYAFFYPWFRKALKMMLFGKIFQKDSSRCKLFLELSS
Procedure, shortened: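 In vitro cAMP functional assay with antagonism read as reversal of the response to the endogenous agonist beta-PEA. Efficacy was scaled so that 100% equals 0% minimum stimulation. Residual beta-PEA stimulation was taken at the highest test-compound concentration. Values are means of at least two independent experiments, with duplicates typically within a twofold margin.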

[11] = biological target: Substance-K receptor (Homo sapiens) (UniProt P21452); experiment: Displacement of [125I]NKA from human recombinant NK2 receptor expressed in CHO cells; assay type: cell-based; details: concentration not given here
[12] = biological target: Adrenergic receptor alpha-2 (Rattus norvegicus) (UniProt P22086+P19328+P22909); experiment: Displacement of [3H]RX8210 from alpha2 receptor in rat cerebral cortex; assay type: tissue-based; details: concentration not given here
[13] = biological target: monoamine oxidase-B (MAO-B) (Rattus norvegicus, UniProt P19643); experiment: Inhibition of rat monoamine oxidase-B at 10 uM
Chain of monoamine oxidase-B (MAO-B) (P19643 whole entry): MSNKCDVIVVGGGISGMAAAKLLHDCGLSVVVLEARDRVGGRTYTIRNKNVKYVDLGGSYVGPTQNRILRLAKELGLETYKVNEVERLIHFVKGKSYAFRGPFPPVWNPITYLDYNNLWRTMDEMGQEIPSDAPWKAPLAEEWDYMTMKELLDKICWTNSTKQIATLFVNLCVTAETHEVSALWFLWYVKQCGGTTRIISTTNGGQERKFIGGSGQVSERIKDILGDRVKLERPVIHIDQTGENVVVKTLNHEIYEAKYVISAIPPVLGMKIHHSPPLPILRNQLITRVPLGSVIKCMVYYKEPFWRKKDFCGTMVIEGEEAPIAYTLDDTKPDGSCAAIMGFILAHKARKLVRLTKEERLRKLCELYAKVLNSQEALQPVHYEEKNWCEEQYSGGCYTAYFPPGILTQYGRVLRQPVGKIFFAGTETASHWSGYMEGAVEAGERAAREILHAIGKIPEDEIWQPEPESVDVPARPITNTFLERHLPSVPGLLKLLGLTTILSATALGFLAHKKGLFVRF

[14] = biological target: 5-hydroxytryptamine receptor 3A (Homo sapiens) (UniProt P46098); experiment: Displacement of [3H]BRL 43694 from human recombinant 5HT3 receptor expressed in CHO cells; assay type: cell-based; details: concentration not given here
Chain of 5-hydroxytryptamine receptor 3A (Homo sapiens) (P46098 whole entry): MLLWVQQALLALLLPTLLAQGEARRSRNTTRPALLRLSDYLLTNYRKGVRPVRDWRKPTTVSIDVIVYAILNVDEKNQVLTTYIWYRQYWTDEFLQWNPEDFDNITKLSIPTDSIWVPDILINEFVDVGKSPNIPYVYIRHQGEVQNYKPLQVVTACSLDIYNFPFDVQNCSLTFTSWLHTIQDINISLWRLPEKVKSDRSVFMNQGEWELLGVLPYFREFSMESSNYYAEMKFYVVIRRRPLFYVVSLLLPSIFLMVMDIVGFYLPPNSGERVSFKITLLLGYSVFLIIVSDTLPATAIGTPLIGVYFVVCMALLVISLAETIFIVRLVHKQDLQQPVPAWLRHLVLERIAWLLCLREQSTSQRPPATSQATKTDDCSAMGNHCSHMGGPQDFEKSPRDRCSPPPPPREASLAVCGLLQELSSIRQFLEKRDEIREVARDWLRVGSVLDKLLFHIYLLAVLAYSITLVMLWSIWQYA

[15] = biological target: Neuropeptide Y receptor type 1 (Homo sapiens) (UniProt P25929); experiment: Displacement of [125I]peptide YY from human recombinant Y1 receptor expressed in […] cell; details: concentration not given here
Chain of Neuropeptide Y receptor type 1 (Homo sapiens) (P25929 whole entry): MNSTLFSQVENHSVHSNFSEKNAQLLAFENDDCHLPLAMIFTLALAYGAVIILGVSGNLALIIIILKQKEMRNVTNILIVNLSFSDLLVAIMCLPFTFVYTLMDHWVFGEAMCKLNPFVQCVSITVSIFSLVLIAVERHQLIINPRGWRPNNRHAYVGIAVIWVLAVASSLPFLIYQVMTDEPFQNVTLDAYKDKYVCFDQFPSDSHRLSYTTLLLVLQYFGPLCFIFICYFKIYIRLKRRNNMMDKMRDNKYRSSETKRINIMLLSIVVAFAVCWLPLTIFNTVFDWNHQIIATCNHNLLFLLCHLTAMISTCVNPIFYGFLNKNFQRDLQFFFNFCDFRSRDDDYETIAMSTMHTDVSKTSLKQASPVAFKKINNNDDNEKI

[16] = biological target: Thromboxane A2 receptor (Homo sapiens) (UniProt P21731); experiment: Displacement of [3H]SQ 29548 from human recombinant TXA2 receptor expressed in HEK293 cells; assay type: cell-based; details: concentration not given here
[17] = biological target: Trace amine-associated receptor 1 (Mus musculus, UniProt Q923Y8); experiment: Antagonist activity at mouse TAAR1 assessed as reversal of endogenous beta-PEA effect; assay type: functional
Procedure, shortened: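 Mouse TAAR1 antagonist dose–response run as an in vitro cAMP functional assay. Efficacy is the reversal of the effect of the endogenous agonist β-PEA, with 100% efficacy defined as 0% min% stim. Values are averages of at least two independent experiments.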

Rattus norvegicus [18] = species on record: Rattus norvegicus; experiment: Inhibition of rat GABA chloride channel at 10 uM
[19] = biological target: Small conductance calcium-activated potassium channel protein 1 (Rattus norvegicus) (UniProt P70606); experiment: Displacement of [125I]apamin from SK+Ca channel in rat cerebral cortex; assay type: tissue-based; details: concentration not given here
[20] = Bioavailability in mouse at 5 mg/kg, ip; assay type: ADME, organism-based; details: in vivo
Procedure, shortened: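 Single-dose pharmacokinetics in mice comparing parenteral routes: intravenous at 2.5 mg/kg and intraperitoneal at 5 mg/kg. Plasma concentrations were followed over time. Bioavailability was derived for the ip route, and Cmax was taken from the ip plasma profile.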

[21] = biological target: Muscarinic acetylcholine receptor M1 (Homo sapiens) (UniProt P11229); experiment: Displacement of [3H]pirenzepine from human recombinant muscarinic M1 receptor expressed in CHO cells; assay type: cell-based; details: concentration not given here
Chain of Muscarinic acetylcholine receptor M1 (Homo sapiens) (P11229 whole entry): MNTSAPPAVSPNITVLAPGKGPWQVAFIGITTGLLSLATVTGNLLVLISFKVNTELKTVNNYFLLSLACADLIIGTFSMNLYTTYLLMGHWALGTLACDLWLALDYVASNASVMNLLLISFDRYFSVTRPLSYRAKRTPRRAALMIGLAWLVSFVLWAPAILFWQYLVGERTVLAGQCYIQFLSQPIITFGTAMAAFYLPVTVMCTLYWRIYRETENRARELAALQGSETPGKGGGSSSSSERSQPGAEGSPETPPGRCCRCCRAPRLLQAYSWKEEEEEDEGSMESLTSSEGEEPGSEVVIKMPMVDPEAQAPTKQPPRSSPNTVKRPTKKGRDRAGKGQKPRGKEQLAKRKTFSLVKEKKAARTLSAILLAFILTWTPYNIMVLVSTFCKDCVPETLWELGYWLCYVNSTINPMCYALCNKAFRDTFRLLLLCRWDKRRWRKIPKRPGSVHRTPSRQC

[22] = biological target: Melatonin receptor type 1A (Homo sapiens) (UniProt P48039); experiment: Displacement of [125I]2-iodomelatonin from human recombinant MT1 receptor expressed in CHO cells; assay type: cell-based; details: concentration not given here
[23] = biological target: Adenosine receptor A1 (Homo sapiens) (UniProt P30542); experiment: Displacement of [3H]DPCPX from human recombinant A1 receptor expressed in CHO cells; assay type: cell-based; details: concentration not given here
[24] = biological target: 5-hydroxytryptamine receptor 5A (Homo sapiens) (UniProt P47898); experiment: Displacement of [3H]LSD from human recombinant 5HT5A receptor expressed in CHO cells; assay type: cell-based; details: concentration not given here
[25] = biological target: Neuropeptide Y receptor type 2 (Homo sapiens) (UniProt P49146); experiment: Displacement of [125I]peptide YY from human recombinant Y2 receptor expressed in KAN-TS cells; assay type: cell-based; details: concentration not given here
[26] = biological target: Adenosine receptor A2a (Homo sapiens) (UniProt P29274); experiment: Displacement of [3H]CGS21680 from human recombinant A2A receptor expressed in HEK293 cells; assay type: cell-based; details: concentration not given here
Chain of Adenosine receptor A2a (Homo sapiens) (P29274 whole entry): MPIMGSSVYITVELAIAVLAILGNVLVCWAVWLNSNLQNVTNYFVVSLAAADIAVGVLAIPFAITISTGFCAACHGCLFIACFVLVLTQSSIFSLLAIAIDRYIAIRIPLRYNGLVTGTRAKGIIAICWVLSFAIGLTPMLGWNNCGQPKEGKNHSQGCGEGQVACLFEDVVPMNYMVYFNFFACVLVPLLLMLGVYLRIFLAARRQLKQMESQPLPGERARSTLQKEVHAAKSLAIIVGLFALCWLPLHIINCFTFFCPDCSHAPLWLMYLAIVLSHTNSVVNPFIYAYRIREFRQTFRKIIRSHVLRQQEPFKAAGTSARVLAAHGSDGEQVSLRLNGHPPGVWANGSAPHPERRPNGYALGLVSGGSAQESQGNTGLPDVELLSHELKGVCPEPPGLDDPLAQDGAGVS

Homo sapiens = species on record: Homo sapiens; experiment: Inhibition of human vasoactive intestinal peptide receptor VPAC1 at 10 uM
[27] = biological target: Melanocortin receptor 4 (Homo sapiens) (UniProt P32245); experiment: Displacement of [125I]NDP-a-MSH from human recombinant MC4 receptor expressed in CHO cells; assay type: cell-based; details: concentration not given here
Rattus norvegicus [28] = species on record: Rattus norvegicus; experiment: Displacement of [3H]GABA from GABA receptor in rat cerebral cortex; assay type: tissue-based; details: concentration not given here
[29] = biological target: Galanin receptor type 2 (Homo sapiens) (UniProt O43603); experiment: Displacement of [125I]Galanin from human recombinant GAL2 receptor expressed in CHO cells; assay type: cell-based; details: concentration not given here
[30] = biological target: Sodium-dependent serotonin transporter (Homo sapiens) (UniProt P31645); experiment: Inhibition of human serotonin transporter at 10 uM
Chain of Sodium-dependent serotonin transporter (Homo sapiens) (P31645 whole entry, looked up): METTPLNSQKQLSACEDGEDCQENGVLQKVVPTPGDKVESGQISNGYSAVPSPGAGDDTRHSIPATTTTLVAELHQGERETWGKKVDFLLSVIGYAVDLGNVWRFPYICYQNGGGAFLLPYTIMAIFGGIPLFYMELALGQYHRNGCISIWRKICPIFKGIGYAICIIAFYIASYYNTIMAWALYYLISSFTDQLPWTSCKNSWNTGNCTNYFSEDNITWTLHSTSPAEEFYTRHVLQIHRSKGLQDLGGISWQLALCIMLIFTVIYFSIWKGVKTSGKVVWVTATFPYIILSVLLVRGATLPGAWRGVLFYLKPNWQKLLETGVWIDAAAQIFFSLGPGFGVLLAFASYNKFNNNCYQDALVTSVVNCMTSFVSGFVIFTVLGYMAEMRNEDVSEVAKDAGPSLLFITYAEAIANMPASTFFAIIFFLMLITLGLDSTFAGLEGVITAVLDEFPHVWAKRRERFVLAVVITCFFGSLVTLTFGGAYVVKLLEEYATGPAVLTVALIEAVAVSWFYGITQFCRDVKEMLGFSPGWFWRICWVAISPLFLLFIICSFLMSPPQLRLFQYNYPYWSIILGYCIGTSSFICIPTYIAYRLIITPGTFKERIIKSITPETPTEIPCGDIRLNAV

[31] = biological target: Sodium-dependent dopamine transporter (Homo sapiens) (UniProt Q01959); experiment: Inhibition of human dopamine transporter at 10 uM
Chain of Sodium-dependent dopamine transporter (Homo sapiens) (Q01959 whole entry): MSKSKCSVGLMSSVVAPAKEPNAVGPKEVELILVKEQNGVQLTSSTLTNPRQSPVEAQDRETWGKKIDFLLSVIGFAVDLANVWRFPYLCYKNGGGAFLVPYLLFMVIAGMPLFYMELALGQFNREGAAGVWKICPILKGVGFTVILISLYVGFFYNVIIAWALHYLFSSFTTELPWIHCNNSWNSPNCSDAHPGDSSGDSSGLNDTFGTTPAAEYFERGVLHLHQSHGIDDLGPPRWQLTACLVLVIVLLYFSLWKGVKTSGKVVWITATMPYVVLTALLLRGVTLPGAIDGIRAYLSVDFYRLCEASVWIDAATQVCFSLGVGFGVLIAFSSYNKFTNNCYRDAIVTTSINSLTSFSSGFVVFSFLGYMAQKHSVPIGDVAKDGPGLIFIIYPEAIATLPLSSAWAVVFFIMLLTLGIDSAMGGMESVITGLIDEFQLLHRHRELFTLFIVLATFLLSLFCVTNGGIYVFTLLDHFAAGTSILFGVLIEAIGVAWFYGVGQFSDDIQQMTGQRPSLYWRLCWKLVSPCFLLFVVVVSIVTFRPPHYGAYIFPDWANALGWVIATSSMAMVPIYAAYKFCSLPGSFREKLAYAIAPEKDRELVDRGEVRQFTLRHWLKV

[32] = biological target: 5-hydroxytryptamine receptor 6 (Homo sapiens) (UniProt P50406); experiment: Displacement of [3H]LSD from human recombinant 5HT6 receptor expressed in CHO cells; assay type: cell-based; details: concentration not given here
Chain of 5-hydroxytryptamine receptor 6 (Homo sapiens) (P50406 whole entry): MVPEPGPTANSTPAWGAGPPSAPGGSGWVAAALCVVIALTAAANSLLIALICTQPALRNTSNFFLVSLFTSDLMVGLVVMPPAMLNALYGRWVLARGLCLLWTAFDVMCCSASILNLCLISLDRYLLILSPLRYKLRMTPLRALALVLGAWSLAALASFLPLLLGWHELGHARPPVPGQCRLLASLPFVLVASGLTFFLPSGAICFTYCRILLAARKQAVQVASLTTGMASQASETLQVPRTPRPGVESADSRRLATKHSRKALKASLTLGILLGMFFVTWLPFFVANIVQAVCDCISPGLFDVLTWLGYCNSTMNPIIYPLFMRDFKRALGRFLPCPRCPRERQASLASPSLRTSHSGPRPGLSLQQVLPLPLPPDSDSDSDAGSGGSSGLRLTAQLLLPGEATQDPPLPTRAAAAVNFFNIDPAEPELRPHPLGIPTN

CCOc1cccc(NC(=O)c2ccc(N3CCCC3)c(C(F)(F)F)c2)c1
inhibition [1]: 42%
clearance [2]: 109 µL/min/mg
inhibition [3]: 8%
inhibition [4]: 53%
inhibition [5]: 80%
inhibition [6]: 4%
inhibition (Rattus norvegicus [7]): -3%
inhibition [8]: 10%
inhibition (Rattus norvegicus [9]): 16%
IC50 [10]: 7.49 µM
inhibition [11]: 19%
inhibition [12]: 23%
inhibition at 10 µM [13]: 39%
inhibition [14]: 9%
inhibition [15]: 4%
inhibition [16]: 8%
IC50 [17]: 28 nM
inhibition (Rattus norvegicus [18]): 63%
inhibition [19]: 0%
bioavailability [20]: 74%
inhibition [21]: 4%
inhibition [22]: 54%
inhibition [23]: 50%
inhibition [24]: 21%
inhibition [25]: 6%
inhibition [26]: 13%
inhibition (Homo sapiens): 13%
inhibition [27]: -2%
inhibition (Rattus norvegicus [28]): 10%
inhibition [29]: 13%
inhibition [30]: -7%
inhibition [31]: 43%
inhibition [32]: 7%
